Assay results reported in ChEMBL document CHEMBL2331494, “First synthesis and biological evaluation of indeno[2,1-e]pyrazolo[3,4-b]pyrazin-5-one and related derivatives” (2013).
In brackets after ≈: the same amount, converted by molar mass.

What was measured:
Assay type in all cases: functional
Bacillus cereus = test: Antibacterial activity against Bacillus cereus AUMC B-52 assessed as diameter of growth inhibition zone at 20 mg/ml at 28 degC after 48 hrs; details: AUMC B-52, 48 h, read-out: DIZ
In short: (§1)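 Inocula: each bacterial strain grown 48 h in nutrient broth (30 ml per flask). For the assay, 1 ml microbial suspension and 15 ml nutrient agar were poured into each 10 cm Petri plate, compound solutions were applied, and the diameter of the inhibition zone was read.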

Aspergillus flavus [1] = test: Antifungal activity against Aspergillus flavus AUMC 1276 assessed as diameter of growth inhibition zone at 20 mg/ml at 28 degC after 7 days; details: AUMC 1276, 168 h, read-out: DIZ
In short: (§2)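 Inocula: each fungus grown 7 days in Sabouraud's dextrose broth (30 ml per flask). Plates were 10 cm Petri dishes with 1 ml microbial suspension and 15 ml Sabouraud's dextrose agar each. Compound solutions were applied and the diameter of the growth inhibition zone was recorded.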

Trichophyton rubrum [2] = test: Antifungal activity against Trichophyton rubrum AUMC 1804 assessed as diameter of growth inhibition zone at 20 mg/ml at 28 degC after 7 days; details: AUMC 1804, 168 h, read-out: DIZ; in short: as §2
Fusarium oxysporum = test: Antifungal activity against Fusarium oxysporum AUMC 5119 assessed as diameter of growth inhibition zone at 20 mg/ml at 28 degC after 7 days; details: AUMC 5119, 168 h, read-out: DIZ; in short: as §2
Escherichia coli = test: Antibacterial activity against Escherichia coli AUMC B-53 assessed as diameter of growth inhibition zone at 20 mg/ml at 28 degC after 48 hrs; details: AUMC B-53, 48 h, read-out: DIZ; in short: as §1
[3] = tested on: Scopulariopsis brevicaulis; test: Antifungal activity against Scopulariopsis brevicaulis AUMC 729 assessed as diameter of growth inhibition zone at 20 mg/ml at 28 degC after 7 days; details: AUMC 729, 168 h, read-out: DIZ; in short: as §2
Geotrichum candidum = test: Antifungal activity against Geotrichum candidum AUMC 226 assessed as diameter of growth inhibition zone at 20 mg/ml at 28 degC after 7 days; details: AUMC 226, 168 h, read-out: DIZ; in short: as §2
Candida albicans = test: Antifungal activity against Candida albicans AUMC 418 assessed as diameter of growth inhibition zone at 20 mg/ml at 28 degC after 7 days; details: AUMC 418, 168 h, read-out: DIZ; in short: as §2
Micrococcus luteus = test: Antibacterial activity against Micrococcus luteus AUMC B-112 assessed as diameter of growth inhibition zone at 20 mg/ml at 28 degC after 48 hrs; details: AUMC B-112, 48 h, read-out: DIZ; in short: as §1
Pseudomonas aeruginosa = test: Antibacterial activity against Pseudomonas aeruginosa AUMC B-73 g assessed as diameter of growth inhibition zone at 20 mg/ml at 28 degC after 48 hrs; details: read-out: DIZ; in short: as §1
Serratia marcescens = test: Antibacterial activity against Serratia marcescens AUMC B-55 assessed as diameter of growth inhibition zone at 20 mg/ml at 28 degC after 48 hrs; details: AUMC B-55, 48 h, read-out: DIZ; in short: as §1
Staphylococcus aureus = test: Antibacterial activity against Staphylococcus aureus AUMC B-54 assessed as diameter of growth inhibition zone at 20 mg/ml at 28 degC after 48 hrs; details: AUMC B-54, 48 h, read-out: DIZ; in short: as §1
Trichophyton rubrum [4] = test: Antifungal activity against Trichophyton rubrum AUMC 1804 assessed as growth inhibition at 28 degC after 7 days; details: for MIC: Trichophyton rubrum, AUMC 1804, 168 h
Aspergillus flavus [5] = test: Antifungal activity against Aspergillus flavus AUMC 3214 assessed as growth inhibition at 28 degC after 7 days; details: for MIC: Aspergillus flavus, AUMC 3214, 168 h

Row | MIC (Trichophyton rubrum [4]) [mg/L] | MIC (Aspergillus flavus [5]) [mg/L] | Structure (SMILES) | zone of inhibition at 20000 µg/mL (Bacillus cereus) [mm] | zone of inhibition at 20000 µg/mL (Aspergillus flavus [1]) [mm] | zone of inhibition at 20000 µg/mL (Trichophyton rubrum [2]) [mm] | zone of inhibition at 20000 µg/mL (Fusarium oxysporum) [mm] | zone of inhibition at 20000 µg/mL (Escherichia coli) [mm] | zone of inhibition at 20000 µg/mL [3] [mm] | zone of inhibition at 20000 µg/mL (Geotrichum candidum) [mm] | zone of inhibition at 20000 µg/mL (Candida albicans) [mm] | zone of inhibition at 20000 µg/mL (Micrococcus luteus) [mm] | zone of inhibition at 20000 µg/mL (Pseudomonas aeruginosa) [mm] | zone of inhibition at 20000 µg/mL (Serratia marcescens) [mm] | zone of inhibition at 20000 µg/mL (Staphylococcus aureus) [mm] | diameter of the inhibition zone (DIZ) (Trichophyton rubrum [4]) [mm] | diameter of the inhibition zone (DIZ) (Aspergillus flavus [5]) [mm]
1 | 300 (≈ 603 µM) | 2500 (≈ 5020 µM) | CCOC(=O)C1S/C(=N\N=C2/c3ccccc3-c3nc4c(nc32)c(C)nn4-c2ccccc2)NC1=O (stereo unspecified) | 0 | 13 | 30 | 0 | 8 | 0 | 10 | 0 | 0 | 8 | 0 | 8 | 16 | 10
2 | 600 (≈ 1410 µM) | 5000 (≈ 11800 µM) | Cc1nn(-c2ccccc2)c2nc3c(nc12)/C(=N/N=C1/NC(=O)CS1)c1ccccc1-3 | 0 | 12 | 26 | 0 | 8 | 0 | 10 | 0 | 0 | 8 | 0 | 10 | 12 | 10
3 | 300 (≈ 618 µM) | 2500 (≈ 5150 µM) | Cc1nn(-c2ccccc2)c2nc3c(nc12)/C(=N/N=c1/[nH]c(-c2ccccc2)cs1)c1ccccc1-3 | 0 | 16 | 30 | 0 | 8 | 0 | 10 | 0 | 0 | 0 | 0 | 10 | 14 | 12
4 | 600 (≈ 1430 µM) | 20000 (≈ 47500 µM) | Cc1nn(-c2ccccc2)c2nc3c(nc12)/C(=C/c1ccccc1Cl)c1ccccc1-3 | 0 | 9 | 26 | 0 | 8 | 0 | 0 | 0 | 0 | 8 | 0 | 10 | 10 | 9
5 | 300 (≈ 778 µM) | 2500 (≈ 6490 µM) | Cc1nn(-c2ccccc2)c2nc3c(nc12)/C(=N\NC(N)=S)c1ccccc1-3 | 0 | 16 | 30 | 0 | 0 | 0 | 17 | 0 | 0 | 0 | 0 | 8 | 14 | 14

The remaining lines, values behind:

Row | Structure (SMILES) | MIC (Trichophyton rubrum [4]) [mg/L] | MIC (Aspergillus flavus [5]) [mg/L] | zone of inhibition at 20000 µg/mL (Bacillus cereus) [mm] | zone of inhibition at 20000 µg/mL (Aspergillus flavus [1]) [mm] | zone of inhibition at 20000 µg/mL (Trichophyton rubrum [2]) [mm] | zone of inhibition at 20000 µg/mL (Fusarium oxysporum) [mm] | zone of inhibition at 20000 µg/mL (Escherichia coli) [mm] | zone of inhibition at 20000 µg/mL [3] [mm] | zone of inhibition at 20000 µg/mL (Geotrichum candidum) [mm] | zone of inhibition at 20000 µg/mL (Candida albicans) [mm] | zone of inhibition at 20000 µg/mL (Micrococcus luteus) [mm] | zone of inhibition at 20000 µg/mL (Pseudomonas aeruginosa) [mm] | zone of inhibition at 20000 µg/mL (Serratia marcescens) [mm] | zone of inhibition at 20000 µg/mL (Staphylococcus aureus) [mm] | diameter of the inhibition zone (DIZ) (Trichophyton rubrum [4]) [mm] | diameter of the inhibition zone (DIZ) (Aspergillus flavus [5]) [mm]
6 | Cc1nn(-c2ccccc2)c2nc3c(nc12)/C(=N/N)c1ccccc1-3 | – | – | 0 | 0 | 0 | 0 | 8 | 0 | 0 | 0 | 0 | 0 | 0 | 8 | – | –
7 | Cc1nn(-c2ccccc2)c2nc3c(nc12)Cc1ccccc1-3 | – | – | 0 | 0 | 0 | 0 | 0 | 0 | 0 | 0 | 0 | 0 | 0 | 8 | – | –
8 | Cc1nn(-c2ccccc2)c2nc3c(nc12)C(=O)c1ccccc1-3 | – | – | 0 | 0 | 0 | 0 | 10 | 0 | 0 | 0 | 0 | 0 | 0 | 8 | – | –
9 | CCOC(=O)/C(C#N)=C1\c2ccccc2-c2nc3c(nc21)c(C)nn3-c1ccccc1 | – | – | 0 | 0 | 0 | 0 | 8 | 0 | 0 | 10 | 0 | 8 | 0 | 8 | – | –
10 | Cc1nn(-c2ccccc2)c2nc3c(nc12)/C(=N\O)c1ccccc1-3 | – | – | 0 | 0 | 0 | 0 | 0 | 0 | 0 | 0 | 0 | 8 | 0 | 8 | – | –
11 | O=C(N[C@H](CO)[C@H](O)c1ccc([N+](=O)[O-])cc1)C(Cl)Cl [CHLORAMPHENICOL] | – | – | 22 | – | – | – | 18 | – | – | – | 20 | 18 | 20 | 18 | – | –
12 | Clc1ccccc1C(c1ccccc1)(c1ccccc1)n1ccnc1 [CLOTRIMAZOLE] | 80 (≈ 232 µM) | 150 (≈ 435 µM) | – | 44 | 36 | 20 | – | 28 | 26 | 24 | – | – | – | – | 35 | 15
